Test results as given in ChEMBL document CHEMBL1129245, “N-heteroaryl-2-phenyl-3-(benzyloxy)piperidines: a novel class of potent orally active human NK1 antagonists” (J Med Chem, 1996).

How the values were obtained:
[1] = biological target: Substance-P receptor (Homo sapiens, UniProt P25103); experiment: Displacement of [125 I]-Tyr8 SP from the cloned human Tachykinin receptor 1 expressed in CHO cells; type: cell-based
[2] = species: Oryctolagus cuniculus; experiment: Displacement of [3H]diltiazem from rabbit skeletal muscle calcium channel; type: tissue-based; settings: Muscle tissue
[3] = Bioavailability expressed as F% in Rhesus monkey; type: ADME, organism-based, Macaca mulatta; settings: in vivo
[4] = system: Rattus norvegicus; experiment: Plasma concentration after 3 mg/kg peroral dosing in rat at 0.5 hr in rats; type: ADME, organism-based; design: dose 3 mg/kg, route oral; settings: in vivo, po
[5] = Bioavailability in rat; type: ADME, organism-based; settings: in vivo
[6] = system: Rhesus monkey; experiment: Plasma concentration after 3 mg/kg peroral dosing in Rhesus monkey at 8.0 hr; type: ADME, organism-based, Macaca mulatta; design: dose 3 mg/kg, route oral; settings: in vivo, po
Outline: (§1)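 Rhesus monkeys dosed at 3 mg/kg in propylene glycol, intravenously and orally, n = 2 per data point. Plasma concentrations given as mean ± SEM, and pharmacokinetic parameters calculated with standard equations.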

[7] = system: Rhesus monkey; experiment: Plasma concentration after 3 mg/kg peroral dosing in Rhesus monkey at 1.0 hr; type: ADME, organism-based, Macaca mulatta; design: dose 3 mg/kg, route oral; settings: in vivo, po; outline: as §1
[8] = system: Rattus norvegicus; experiment: Plasma concentration after 3 mg/kg peroral dosing in rat at 0.083 hr in rats; type: ADME, organism-based; design: dose 3 mg/kg, route oral; settings: in vivo, po
[9] = VD values expressed in (L/Kg) in Rhesus monkey; type: ADME, organism-based, Macaca mulatta; settings: in vivo
Outline: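 Rhesus monkeys dosed at 3 mg/kg in propylene glycol, intravenously and orally, with n = 2 per data point. Pharmacokinetic parameters calculated from the plasma concentration data using standard equations. Values given as mean ± SEM.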

[10] = system: Rhesus monkey; experiment: Plasma concentration after 3 mg/kg intravenous dosing in Rhesus monkey at 4.0h; type: ADME, organism-based, Macaca mulatta; design: dose 3 mg/kg, route intravenous; settings: in vivo, 4 h; outline: as §1
[11] = system: Rhesus monkey; experiment: Plasma concentration after 3 mg/kg intravenous dosing in Rhesus monkey at 6.0 hr; type: ADME, organism-based, Macaca mulatta; design: dose 3 mg/kg, route intravenous; settings: in vivo; outline: as §1
[12] = system: Rattus norvegicus; experiment: Plasma concentration after 3 mg/kg peroral dosing in rat at 1.0 hr in rats; type: ADME, organism-based; design: dose 3 mg/kg, route oral; settings: in vivo, po
[13] = system: Rattus norvegicus; experiment: Plasma concentration of 3 mg/kg iv after 4 hr in rats; type: ADME, organism-based; design: dose 3 mg/kg, route intravenous; settings: in vivo
Outline: (§2)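 Rats given compound intravenously and orally in solution. Three rats per time point sampled for plasma drug levels. Pharmacokinetic parameters calculated from the plasma concentration–time data using standard equations. Data reported as mean ± SEM.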

[14] = system: Rattus norvegicus; experiment: Plasma concentration of 3 mg/kg iv after 6 hr in rats; type: ADME, organism-based; design: dose 3 mg/kg, route intravenous; settings: in vivo; outline: as §2
[15] = system: Rattus norvegicus; experiment: Plasma concentration after 3 mg/kg peroral dosing in rat at 0.25 hr in rats; type: ADME, organism-based; design: dose 3 mg/kg, route oral; settings: in vivo, po
[16] = system: Rattus norvegicus; experiment: Plasma concentration after 3 mg/kg peroral dosing in rat at 8.0 hr in rats; type: ADME, organism-based; design: dose 3 mg/kg, route oral; settings: in vivo, po
[17] = system: Rhesus monkey; experiment: Plasma concentration after 3 mg/kg intravenous dosing in Rhesus monkey at 1.0 hr; type: ADME, organism-based, Macaca mulatta; design: dose 3 mg/kg, route intravenous; settings: in vivo; outline: as §1
[18] = system: Rattus norvegicus; experiment: Plasma concentration after 3 mg/kg peroral dosing in rat at 6.0 hr in rats; type: ADME, organism-based; design: dose 3 mg/kg, route oral; settings: in vivo, po
[19] = system: Rattus norvegicus; experiment: Inhibition of […] of the rat after intravenous administration; type: functional; settings: read-out: ID50 (the source's name)
Outline: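 Rats given test compound intravenously. Plasma extravasation in the dura mater measured, n = 8-10. ID50 reported in mg/kg iv.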

[20] = system: Rhesus monkey; experiment: Plasma concentration after 3 mg/kg peroral dosing in Rhesus monkey at 6.0 hr; type: ADME, organism-based, Macaca mulatta; design: dose 3 mg/kg, route oral; settings: in vivo, po; outline: as §1
[21] = system: Rattus norvegicus; experiment: Plasma concentration after 3 mg/kg peroral dosing in rat at 4.0h in rats; type: ADME, organism-based; design: dose 3 mg/kg, route oral; settings: in vivo, po, 4 h
[22] = system: Rhesus monkey; experiment: Plasma concentration after 3 mg/kg peroral dosing in Rhesus monkey at 0.167 hr; type: ADME, organism-based, Macaca mulatta; design: dose 3 mg/kg, route oral; settings: in vivo, po; outline: as §1
[23] = system: Rhesus monkey; experiment: Plasma concentration after 3 mg/kg peroral dosing in Rhesus monkey at 0.5 hr; type: ADME, organism-based, Macaca mulatta; design: dose 3 mg/kg, route oral; settings: in vivo, po; outline: as §1
[24] = system: Rattus norvegicus; experiment: Plasma concentration of 3 mg/kg iv after 8 hr in rats; type: ADME, organism-based; design: dose 3 mg/kg, route intravenous; settings: in vivo; outline: as §2
[25] = system: Rattus norvegicus; experiment: Plasma concentration of 3 mg/kg iv after 0.5 hr in rats; type: ADME, organism-based; design: dose 3 mg/kg, route intravenous; settings: in vivo; outline: as §2
[26] = system: Rattus norvegicus; experiment: Plasma concentration of 3 mg/kg iv after 0.083 hr in rats; settings: in vivo
[27] = system: Rhesus monkey; experiment: Plasma concentration after 3 mg/kg peroral dosing in Rhesus monkey at 2.0 hr; type: ADME, organism-based, Macaca mulatta; design: dose 3 mg/kg, route oral; settings: in vivo, po; outline: as §1
[28] = system: Rhesus monkey; experiment: Plasma concentration after 3 mg/kg intravenous dosing in Rhesus monkey at 8.0 hr; type: ADME, organism-based, Macaca mulatta; design: dose 3 mg/kg, route intravenous; settings: in vivo; outline: as §1
[29] = Plasma clearance after intravenous administration dosing (3 mg/kg) in Rhesus monkey
[30] = system: Rattus norvegicus; experiment: Plasma concentration after 3 mg/kg peroral dosing in rat at 7.0 hr in rats; type: ADME, organism-based; design: dose 3 mg/kg, route oral; settings: in vivo, po
[31] = system: Rhesus monkey; experiment: Plasma concentration after 3 mg/kg intravenous dosing in Rhesus monkey at 2.0 hr; type: ADME, organism-based, Macaca mulatta; design: dose 3 mg/kg, route intravenous; settings: in vivo; outline: as §1
[32] = system: Rattus norvegicus; experiment: Plasma concentration of 3 mg/kg iv after 2 hr in rats; type: ADME, organism-based; design: dose 3 mg/kg, route intravenous; settings: in vivo; outline: as §2
[33] = system: Rattus norvegicus; experiment: Plasma concentration of 3 mg/kg iv after 0.25 hr in rats; type: ADME, organism-based; design: dose 3 mg/kg, route intravenous; settings: in vivo; outline: as §2
[34] = system: Mustela putorius furo; experiment: Effects on […] and vomiting response in ferrets induced by 10 mg/kg iv dose of cisplatin; type: functional
Outline: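 Ferrets given cisplatin 10 mg/kg iv to induce retching and vomiting. Test compound given iv; response observed over a 4 h period, n = 6-8 per group.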

[35] = system: Cavia porcellus; experiment: Inhibition of SP induced dermal extravasation in the guinea pig after peroral administration; type: functional; settings: read-out: ID50 (the source's name)
Outline: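 Guinea pigs were dosed orally, then challenged with intradermal SP 1 h later. Vascular leakage was measured as Evans blue extravasation into the skin. Dose-response was run with 5-12 animals per point, and ID50 is reported in mg/kg po.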

[36] = system: Rattus norvegicus; experiment: Plasma concentration of 3 mg/kg iv after 3h in rats; type: ADME, organism-based; design: dose 3 mg/kg, route intravenous; settings: in vivo; outline: as §2
[37] = system: Rattus norvegicus; experiment: Plasma concentration after 3 mg/kg peroral dosing in rat at 3.0 hh in rats; type: ADME, organism-based; design: dose 3 mg/kg, route oral; settings: in vivo, po
[38] = system: Rattus norvegicus; experiment: Plasma concentration of 3 mg/kg iv after 5 hr in rats; type: ADME, organism-based; design: dose 3 mg/kg, route intravenous; settings: in vivo; outline: as §2
[39] = system: Rattus norvegicus; experiment: Plasma concentration after 3 mg/kg peroral dosing in rat at 2.0 hr in rats; type: ADME, organism-based; design: dose 3 mg/kg, route oral; settings: in vivo, po
[40] = system: Rhesus monkey; experiment: Plasma concentration after 3 mg/kg peroral dosing in Rhesus monkey at 4.0h; type: ADME, organism-based, Macaca mulatta; design: dose 3 mg/kg, route oral; settings: in vivo, po, 4 h; outline: as §1
[41] = system: Rattus norvegicus; experiment: Plasma concentration of 3 mg/kg iv after 1 hr in rats; type: ADME, organism-based; design: dose 3 mg/kg, route intravenous; settings: in vivo; outline: as §2
[42] = system: Rhesus monkey; experiment: Plasma concentration after 3 mg/kg intravenous dosing in Rhesus monkey at 0.5 hr; type: ADME, organism-based, Macaca mulatta; design: dose 3 mg/kg, route intravenous; settings: in vivo; outline: as §1
[43] = VD values expressed in (L/Kg) in rat; type: ADME, organism-based; settings: in vivo; outline: as §2
[44] = system: Rattus norvegicus; experiment: Plasma concentration of 3 mg/kg iv after 7 hr in rats; type: ADME, organism-based; design: dose 3 mg/kg, route intravenous; settings: in vivo; outline: as §2
[45] = system: Rattus norvegicus; experiment: Plasma concentration after 3 mg/kg peroral dosing in rat at 5.0 hr in rats; type: ADME, organism-based; design: dose 3 mg/kg, route oral; settings: in vivo, po
[46] = system: Rhesus monkey; experiment: Plasma concentration after 3 mg/kg intravenous dosing in Rhesus monkey at 0.167 hr; type: ADME, organism-based, Macaca mulatta; design: dose 3 mg/kg, route intravenous; settings: in vivo; outline: as §1
[47] = Plasma clearance after intravenous administration dosing (3 mg/kg) in rat

Sequence of Substance-P receptor (P25103 whole entry): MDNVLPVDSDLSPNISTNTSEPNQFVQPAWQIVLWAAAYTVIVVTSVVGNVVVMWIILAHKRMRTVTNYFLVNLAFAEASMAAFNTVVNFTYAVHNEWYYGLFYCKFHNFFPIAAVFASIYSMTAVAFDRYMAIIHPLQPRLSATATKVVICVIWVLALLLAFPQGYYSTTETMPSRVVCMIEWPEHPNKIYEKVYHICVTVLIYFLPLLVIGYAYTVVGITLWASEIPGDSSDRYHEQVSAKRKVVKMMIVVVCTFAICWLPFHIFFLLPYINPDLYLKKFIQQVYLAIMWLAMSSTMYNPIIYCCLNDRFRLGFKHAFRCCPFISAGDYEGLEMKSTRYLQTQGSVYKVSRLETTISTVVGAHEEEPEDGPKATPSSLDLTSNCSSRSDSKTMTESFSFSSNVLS

FC(F)(F)c1cc(CO[C@H]2CCCN(Cc3cnc[nH]3)[C@H]2c2ccccc2)cc(C(F)(F)F)c1
IC50 [1]: 900 pM

FC(F)(F)c1cc(CO[C@H]2CCCN(Cc3n[nH]c(S)n3)[C@H]2c2ccccc2)cc(C(F)(F)F)c1
IC50 [1]: 800 pM
Binding affinity [2]: 10 µM

O=c1[nH]nc(CN2CCC[C@H](OCc3cc(C(F)(F)F)cc(C(F)(F)F)c3)[C@@H]2c2ccccc2)[nH]1
bioavailability [3]: 23.7%
Concentration [4]: 70 ng/mL
bioavailability [5]: 46%
Concentration [6]: 500 ng/mL
Concentration [7]: 80 ng/mL
Concentration [8]: 11 ng/mL
Vd [9]: 0.55 L/kg
Concentration [10]: 1980 ng/mL
Concentration [11]: 1220 ng/mL
Concentration [12]: 45 ng/mL
Concentration [13]: 30 ng/mL
Concentration [14]: 9 ng/mL
Concentration [15]: 29 ng/mL
Concentration [16]: < 5 ng/mL
Concentration [17]: 3660 ng/mL
Concentration [18]: 12 ng/mL
ED50 [19]: 0.028 mg/kg
Concentration [20]: 580 ng/mL
Concentration [21]: 41 ng/mL
Concentration [22]: 20 ng/mL
Concentration [23]: 50 ng/mL
Concentration [24]: < 5 ng/mL
Concentration [25]: 291 ng/mL
Concentration [26]: 599 ng/mL
Concentration [27]: 150 ng/mL
IC50 [1]: 50 pM
Concentration [28]: 720 ng/mL
Binding affinity [2]: 12.6 µM
clearance [29]: 2.4 mL/min/kg
Concentration [30]: < 5 ng/mL
Concentration [31]: 3080 ng/mL
Concentration [32]: 135 ng/mL
Concentration [33]: 244 ng/mL
ID90 [34]: 1 mg/kg
ED50 [35]: 0.037 mg/kg
Concentration [36]: 52 ng/mL
Concentration [37]: 65 ng/mL
Concentration [38]: 21 ng/mL
Concentration [39]: 94 ng/mL
Concentration [40]: 520 ng/mL
Concentration [41]: 203 ng/mL
Concentration [42]: 5020 ng/mL
Vd [43]: 6.5 L/kg
Concentration [44]: < 5 ng/mL
Concentration [45]: 25 ng/mL
Concentration [46]: 5240 ng/mL
clearance [47]: 73 mL/min/kg

FC(F)(F)c1cc(CO[C@H]2CCCN(Cc3ccco3)[C@H]2c2ccccc2)cc(C(F)(F)F)c1
IC50 [1]: 36000 pM

FC(F)(F)c1cc(CO[C@H]2CCCN(Cc3nnco3)[C@H]2c2ccccc2)cc(C(F)(F)F)c1
IC50 [1]: 970 pM
Binding affinity [2]: 10 µM

FC(F)(F)c1cc(CO[C@H]2CCCN(Cc3ncc[nH]3)[C@H]2c2ccccc2)cc(C(F)(F)F)c1
IC50 [1]: 530 pM
Binding affinity [2]: 2.06 µM

FC(F)(F)c1cc(CO[C@H]2CCCN(Cc3nnn[nH]3)[C@H]2c2ccccc2)cc(C(F)(F)F)c1
IC50 [1]: 43000 pM
